From article PMC4240344 (Bioconjugate Chemistry, 2014)

Assays:
[1] = system: integrin αvβ3/αvβ5 in xenografted U87MG glioma and human colon cancer tissues; assay: Tumor tissue staining: blocking and RGD-specificity experiments; conditions: 100 μM; for Staining of tumor tissues (RGD specificity): xenografted U87MG glioma and human colon cancer tissues, same conditions
Method in brief: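 Sections were frozen, acetone-fixed U87MG xenograft slices (5 μm) or deparaffinized, rehydrated human colon cancer slides. They were blocked with 10% goat serum (30 min, 37 °C), then incubated with 100 μM test compound for 1 h at RT, with or without 10 mM c(RGDfK)2 as blocker. After three PBS washes and DAPI mounting, ≥15 random fields per section were scored. Fluorescent area was given as % of total, mean ± standard deviation.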

[2] = system: integrin αvβ3/αvβ5 in xenografted U87MG glioma tissues; set-up: species or system human; conditions: peptide 100 μM, antibody 2.5 μg/mL, 5-120 min
Method in brief: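 Frozen 5 μm slices of U87MG xenograft were fixed in ice-cold acetone for 10 min and air-dried at RT. They were incubated with 100 μM test compound at RT for 5, 15, 30, 60, 90 or 120 min, PBS-washed three times and mounted with DAPI medium. The antibody arm used 10% goat serum (30 min, 37 °C), then rabbit anti-integrin β3 (2.5 μg/mL) for the same times, then Cy3 goat anti-rabbit (1:100, 1 h). Images at 200× with equal exposure; positive area as % of total plotted against time.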

[3] = system: integrin αvβ3/αvβ5 in human carcinoma tissues; assay: Tumor tissue staining kinetics, time dependence, human carcinoma tissues; conditions: 50 μM, 5-90 min
[4] = system: integrin αvβ3/αvβ5 in xenografted U87MG glioma tissues; set-up: species or system human; conditions: xenografted U87MG glioma slices, 1 h incubation, tested at 0.1-100 μM
Method in brief: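 U87MG xenografts were snap-frozen in OCT and cut into 5 μm slices. Slices were fixed in ice-cold acetone for 10 min and air-dried for 20 min, then incubated for 1 h with test compound at 0.1, 1.0, 10, 20, 50 or 100 μM. After three PBS washes and DAPI mounting, images were taken at 200× with equal exposure. Fluorescent area was given as % of total area against concentration.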

[5] = system: integrin αvβ3/αvβ5 in human carcinoma tissues; assay: Tumor tissue staining, concentration dependence, human carcinoma tissues
Method in brief: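 Human colon, squamous cell lung and gastric carcinoma slices (5 μm) were deparaffinized in xylene and rehydrated through graded alcohols. They were stained for 1 h with test compound at […], PBS-washed three times and mounted with DAPI medium. Images at 200× with equal exposure and equal brightness/contrast adjustment. Positive staining area was expressed as % of total area and plotted against concentration.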

Substance	Staining of tumor tissues (RGD specificity) [1]	Incubation time to achieve maximal fluorescent intensity [2]	Incubation time for positive staining of colon cancer tissues [3]	Concentration range in which tissues were well stained [4]	Staining of xenografted U87MG glioma tissues in the absence of blocker ([1]; 1 h, room temperature)	Minimal concentration for positive staining of colon carcinoma ([5]; human colon carcinoma slices, 1 h incubation, tested at 1-50 μM)	Staining of gastric carcinoma tissue ([5]; human gastric carcinoma tissue, 1-50 μM)	Concentration needed to achieve adequate fluorescence staining ([5]; human squamous cell lung cancer tissues, 1 h incubation)
FITC-PEG4-E[PEG4-c(RGDfK)]2 (bicyclic or more) [FITC-3P-RGD2]	positively stained	–	–	–	–	–	–	–
FITC-E[c(RGDfK)]2 (bicyclic or more) [FITC-RGD2]	positively stained	–	–	–	–	–	–	–
FITC-Glu[cyclo[Arg-Gly-Asp-D-Phe-Lys(SAA-PEG2-(1,2,3-triazole)-1-yl-4-methylamide)]]2 (bicyclic or more) [FITC-Galacto-RGD2]	positively stained	≤ 30 min	≤ 15 min	10 to 100 µM	successfully stained	~5 µM	little staining	> 25 µM
